Data published in ChEMBL document CHEMBL3407499, “Synthesis, QSAR and anticandidal evaluation of 1,2,3-triazoles derived from naturally bioactive scaffolds” (Eur J Med Chem, 2015).
In brackets after ≈: the same amount, converted by molar mass.

Experiments:
[1] = system: Candida tropicalis; assay: Anticandidal activity against Candida tropicalis ATCC 750 incubated at 37 degC for 24 hrs by broth dilution method; assay type: functional, organism-based; settings: ATCC 750, 24 h
[2] = system: Nakaseomyces glabratus; assay: microbe, parasite or virus in culture; assay type: functional, organism-based; settings: ATCC 90030, 24 h
[3] = system: Candida tropicalis; assay: Fungicidal activity against Candida tropicalis ATCC 750 incubated at 37 degC for 48 hrs by broth dilution method; assay type: functional; settings: ATCC 750, 48 h
[4] = system: Nakaseomyces glabratus; assay: microbe, parasite or virus in culture; assay type: functional; settings: ATCC 90030, 48 h
[5] = system: Candida albicans; assay: microbe, parasite or virus in culture; assay type: functional; settings: ATCC 90028, 48 h
[6] = system: Candida albicans; assay: microbe, parasite or virus in culture; assay type: functional, organism-based; settings: ATCC 90028, 24 h
[7] = system: Vero; assay: Cytotoxicity against African green monkey Vero cells assessed as reduction in cell viability up to 10 ug/ml after 48 hrs by neutral red assay; assay type: cell-based; settings: chlorocebus sabaeus
[8] = Toxicity in human RBC assessed as induction of hemolysis at 500 ug/ml incubated for 1 hr by spectrophotometry; assay type: cell-based, Erythrocyte; settings: red blood cells (RBC), read-out: Activity
Outline: (§1)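 Human erythrocyte suspension in PBS, 100 µL added in triplicate to 100 µL compound dilution series in the same buffer, 1 h at 37 °C. Tubes centrifuged 10 min at 2000 rpm and 20 °C, and supernatant A450 measured. Percent hemolysis taken relative to buffer (0%) and 1% Triton X-100 (100%).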

[9] = system: Candida tropicalis; assay: Anticandidal activity against Candida tropicalis ATCC 750 incubated at 37 degC for 24 hrs in presence of 8-((1-Benzyl-1H-1,2,3-triazol-4-yl)methoxy)quinoline by broth micro dilution method; assay type: functional; settings: ATCC 750, 24 h
[10] = system: Nakaseomyces glabratus; assay: Anticandidal activity against Candida glabrata ATCC 90030 incubated at 37 degC for 24 hrs in presence of 8-((1-Benzyl-1H-1,2,3-triazol-4-yl)methoxy)quinoline by broth micro dilution method; assay type: functional; settings: ATCC 90030, 24 h
[11] = Toxicity in human RBC assessed as induction of hemolysis at anticandidal IC50 level incubated for 1 hr by spectrophotometry; assay type: cell-based, Erythrocyte; settings: red blood cells (RBC), read-out: Activity; outline: as §1
[12] = system: Nakaseomyces glabratus; assay: Anticandidal activity against Candida glabrata ATCC 90030 incubated at 37 degC for 24 hrs in presence of fluconazole by broth micro dilution method; assay type: functional; settings: ATCC 90030, 24 h
[13] = system: Nakaseomyces glabratus; assay: Anticandidal activity against Candida glabrata ATCC 90030 assessed as fractional inhibitory concentration incubated at 37 degC for 24 hrs in presence of fluconazole by broth micro dilution method; assay type: functional
[14] = system: Candida albicans; assay: Anticandidal activity against Candida albicans ATCC 90028 incubated at 37 degC for 24 hrs in presence of fluconazole by broth micro dilution method; assay type: functional; settings: ATCC 90028, 24 h
[15] = system: Candida tropicalis; assay: Anticandidal activity against Candida tropicalis ATCC 750 incubated at 37 degC for 24 hrs in presence of fluconazole by broth micro dilution method; assay type: functional; settings: ATCC 750, 24 h
[16] = system: Candida albicans; assay: Anticandidal activity against Candida albicans ATCC 90028 assessed as fractional inhibitory concentration incubated at 37 degC for 24 hrs in presence of fluconazole by broth micro dilution method; assay type: functional
[17] = system: Candida tropicalis; assay: Anticandidal activity against Candida tropicalis ATCC 750 assessed as fractional inhibitory concentration incubated at 37 degC for 24 hrs in presence of fluconazole by broth micro dilution method; assay type: functional
[18] = system: Vero; assay: Cytotoxicity against African green monkey Vero cells assessed as reduction in cell viability after 48 hrs by neutral red assay; assay type: cell-based; settings: chlorocebus sabaeus
Outline: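 Vero (monkey kidney fibroblast) cells seeded at 25,000 cells/well, grown 24 h, then exposed to a range of compound concentrations for 48 h. Viable cells quantified by Neutral Red uptake. IC50 read from dose-response curves. Doxorubicin served as positive cytotoxic control.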

Structure (SMILES)	IC50 [1]	IC50 [2]	MFC [3]	MFC [4]	MFC [5]	IC50 [6]	Activity [7]	further results
COc1ccccc1O [GUAIACOL]	201 mg/L (≈ 1620 µM)	336 mg/L (≈ 2700 µM)	> 1000 mg/L	> 1000 mg/L	> 1000 mg/L	179 mg/L (≈ 1440 µM)	–	–
C/C=C/c1ccc(OCc2cn(Cc3ccccc3)nn2)c(OC)c1	154 mg/L (≈ 459 µM)	293 mg/L (≈ 873 µM)	> 1000 mg/L	> 1000 mg/L	–	481 mg/L (≈ 1430 µM)	Non-toxic	–
CC(C)c1ccc(COCc2cn(Cc3ccccc3)nn2)cc1	169 mg/L (≈ 527 µM)	316 mg/L (≈ 984 µM)	> 1000 mg/L	> 1000 mg/L	> 1000 mg/L	324 mg/L (≈ 1010 µM)	Non-toxic	–
OC(Cn1cncn1)(Cn1cncn1)c1ccc(F)cc1F [FLUCONAZOLE]	8.55 mg/L (≈ 27.9 µM)	7.81 mg/L (≈ 25.5 µM)	–	–	–	15.6 mg/L (≈ 51 µM)	–	hemolysis at 1 h, 500 ug/ml [8]: 68.6%; MIC [1]: 15.6 mg/L (≈ 51 µM); MIC [2]: 15.6 mg/L (≈ 51 µM); MIC [9]: 3.9 mg/L; MIC [10]: 3.9 mg/L
C=CCc1ccc(O)c(OC)c1 [EUGENOL]	92.7 mg/L (≈ 564 µM)	216 mg/L (≈ 1310 µM)	> 1000 mg/L	> 1000 mg/L	> 1000 mg/L	237 mg/L (≈ 1440 µM)	–	–
COc1cc(/C=C/C(=O)O)ccc1OCc1cn(Cc2ccccc2)nn1	105 mg/L (≈ 288 µM)	416 mg/L (≈ 1140 µM)	> 1000 mg/L	> 1000 mg/L	> 1000 mg/L	891 mg/L (≈ 2440 µM)	Non-toxic	–
CC(C)c1ccc(OCc2cn(Cc3ccccc3)nn2)cc1	493 mg/L (≈ 1600 µM)	1060 mg/L (≈ 3460 µM)	1000 mg/L (≈ 3250 µM)	1000 mg/L (≈ 3250 µM)	1000 mg/L (≈ 3250 µM)	550 mg/L (≈ 1790 µM)	Non-toxic	–
COc1cc(C=O)ccc1O [VANILLIN]	123 mg/L (≈ 811 µM)	483 mg/L (≈ 3170 µM)	> 1000 mg/L	> 1000 mg/L	> 1000 mg/L	321 mg/L (≈ 2110 µM)	–	hemolysis at 1 h, 500 ug/ml [8]: 5.45%; hemolysis at 1 h [11]: < 5%
COc1cc(C=O)ccc1OCc1cn(Cc2ccccc2)nn1	92.7 mg/L (≈ 287 µM)	216 mg/L (≈ 667 µM)	500 mg/L (≈ 1550 µM)	500 mg/L (≈ 1550 µM)	> 500 mg/L	44.7 mg/L (≈ 138 µM)	Non-toxic	hemolysis at 1 h, 500 ug/ml [8]: 33.5%; hemolysis at 1 h [11]: < 5%
c1ccc(Cn2cc(COc3cccc4cccnc34)nn2)cc1	3.6 mg/L (≈ 11.4 µM)	12 mg/L (≈ 38 µM)	62.5 mg/L (≈ 198 µM)	125 mg/L (≈ 395 µM)	62.5 mg/L (≈ 198 µM)	0.044 mg/L (≈ 0.139 µM)	Non-toxic	MIC [12]: 7.81 mg/L; hemolysis at 1 h, 500 ug/ml [8]: 4.76%; MIC [1]: 15.6 mg/L (≈ 49.4 µM); MIC [2]: 31.2 mg/L (≈ 98.8 µM); hemolysis at 1 h [11]: < 5%; fractional inhibitory concentration index (FICI) [13]: 0.48; MIC [14]: 7.81 mg/L; MIC [15]: 7.81 mg/L; fractional inhibitory concentration index (FICI) [16]: 0.74; MIC [6]: 15.6 mg/L (≈ 49.4 µM); fractional inhibitory concentration index (FICI) [17]: 0.74
Oc1cccc2cccnc12 [OXYQUINOLINE]	22.9 mg/L (≈ 158 µM)	13.8 mg/L (≈ 95.1 µM)	500 mg/L (≈ 3440 µM)	500 mg/L (≈ 3440 µM)	500 mg/L (≈ 3440 µM)	18.5 mg/L (≈ 127 µM)	–	hemolysis at 1 h, 500 ug/ml [8]: 15%; MIC [1]: 15.6 mg/L (≈ 108 µM); hemolysis at 1 h [11]: < 5%
CC(C)c1ccc(O)cc1	69.5 mg/L (≈ 510 µM)	153 mg/L (≈ 1130 µM)	> 1000 mg/L	> 1000 mg/L	500 mg/L (≈ 3670 µM)	182 mg/L (≈ 1330 µM)	–	–
COc1ccccc1OCc1cn(Cc2ccccc2)nn1	165 mg/L (≈ 559 µM)	370 mg/L (≈ 1250 µM)	–	> 1000 mg/L	–	515 mg/L (≈ 1740 µM)	Non-toxic	–
COc1cccc2c1C(=O)c1c(O)c3c(c(O)c1C2=O)C[C@@](O)(C(=O)CO)C[C@@H]3O[C@H]1C[C@H](N)[C@H](O)[C@H](C)O1 [DOXORUBICIN]	–	–	–	–	–	–	–	IC50 [18]: > 5 mg/L
C=CCc1ccc(OCc2cn(Cc3ccccc3)nn2)c(OC)c1	734 mg/L (≈ 2190 µM)	847 mg/L (≈ 2530 µM)	–	> 1000 mg/L	> 1000 mg/L	1090 mg/L (≈ 3260 µM)	Non-toxic	–
COc1cc(/C=C/C(=O)O)ccc1O [FERULATE]	67.6 mg/L (≈ 348 µM)	617 mg/L (≈ 3180 µM)	> 1000 mg/L	> 1000 mg/L	> 1000 mg/L	210 mg/L (≈ 1080 µM)	–	–
C/C=C\c1ccc(O)c(OC)c1 [ISOEUGENOL]	128 mg/L (≈ 778 µM)	71.6 mg/L (≈ 436 µM)	1000 mg/L (≈ 6090 µM)	500 mg/L (≈ 3040 µM)	1000 mg/L (≈ 6090 µM)	83 mg/L (≈ 505 µM)	–	–
CC(C)c1ccc(CO)cc1	44.8 mg/L (≈ 298 µM)	7.09 mg/L (≈ 47.2 µM)	1000 mg/L (≈ 6660 µM)	500 mg/L (≈ 3330 µM)	1000 mg/L (≈ 6660 µM)	81.5 mg/L (≈ 542 µM)	–	–
